Measured values: ChEMBL document CHEMBL1140227, “Histone deacetylase inhibitors through click chemistry” (J Med Chem, 2008)

Columns and labels:
Assay type in all cases: functional
Melanoma cell = assay: cells; settings: Homo sapiens
HCT-15 = assay: Growth inhibition of human HCT15 cells at 10 uM relative to control; settings: values are per cent of control
How it was run: (§1)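 Single-dose preliminary screen in the NCI human cancer cell line panel, run by the NIH. Percent inhibition of cell line growth was calculated by comparison with untreated samples.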

[1] = Growth inhibition of human Hs 578T cells at 10 uM relative to control; settings: values are per cent of control
How it was run: as §1

MCF7 = assay: Growth inhibition of human MCF7 cells at 10 uM relative to control; settings: values are per cent of control
How it was run: as §1

cells [2] = settings: Homo sapiens, Cancer cell lines
KM12 = assay: Growth inhibition of human KM12 cells at 10 uM relative to control; settings: values are per cent of control
How it was run: as §1

EKVX = assay: Growth inhibition of human EKVX cells at 10 uM relative to control; settings: values are per cent of control
How it was run: as §1

SK-MEL-5 = assay: Growth inhibition of human SK-MEL-5 cells at 10 uM relative to control; settings: values are per cent of control
How it was run: as §1

NCI-H226 = assay: Growth inhibition of human NCI-H226 cells at 10 uM relative to control; settings: values are per cent of control
How it was run: as §1

BT-549 = assay: Growth inhibition of human BT549 cells at 10 uM relative to control; settings: values are per cent of control
How it was run: as §1

SNB-19 = assay: Growth inhibition of human SNB19 cells at 10 uM relative to control; settings: values are per cent of control
How it was run: as §1

[3] = Growth inhibition of human RPMI8266 cells at 10 uM relative to control; settings: values are per cent of control
How it was run: as §1

MDA-MB-468 = assay: Growth inhibition of human MDA-MB-468 cells at 10 uM relative to control; settings: values are per cent of control
How it was run: as §1

MDA-MB-231 = assay: Growth inhibition of human MDA-MB-231 cells at 10 uM relative to control; settings: values are per cent of control
How it was run: as §1

OVCAR-5 = assay: Growth inhibition of human OVCAR5 cells at 10 uM relative to control; settings: values are per cent of control
How it was run: as §1

SK-OV-3 = assay: Growth inhibition of human SKOV3 cells at 10 uM relative to control; settings: values are per cent of control
How it was run: as §1

NCI-H322M = assay: Growth inhibition of human NCI-H322M cells at 10 uM relative to control; settings: values are per cent of control
How it was run: as §1

IGROV-1 = assay: Growth inhibition of human IGROV1 cells at 10 uM relative to control; settings: values are per cent of control
How it was run: as §1

CCRF-CEM = assay: Growth inhibition of human CCRF-CEM cells at 10 uM relative to control; settings: values are per cent of control
How it was run: as §1

HT-29 = assay: Growth inhibition of human HT-29 cells at 10 uM relative to control; settings: values are per cent of control
How it was run: as §1

OVCAR-3 = assay: Growth inhibition of human OVCAR-3 cells at 10 uM relative to control; settings: values are per cent of control
How it was run: as §1

M14 = assay: Growth inhibition of human M14 cells at 10 uM relative to control; settings: values are per cent of control
How it was run: as §1

cells [4] = settings: Homo sapiens, Cancer cell lines; remark: listed apart in the source
SK-MEL-2 = assay: Growth inhibition of human SK-MEL-2 cells at 10 uM relative to control; settings: values are per cent of control
How it was run: as §1

cells [5] = settings: Homo sapiens, Cancer cell lines; remark: listed apart in the source
UO-31 = assay: Growth inhibition of human UO31 cells at 10 uM relative to control; settings: values are per cent of control
How it was run: (§2)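 Single-dose NCI human tumour cell line screen, run by the NIH. Percent inhibition of cell line growth was calculated by comparison with untreated samples.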

NCI-H23 = assay: Growth inhibition of human NCI-H23 cells at 10 uM relative to control; settings: values are per cent of control
How it was run: as §1

A549 = assay: Growth inhibition of human A549 cells at 10 uM relative to control; settings: values are per cent of control
How it was run: as §1

HL-60(TB) = assay: Growth inhibition of human HL-60(TB) cells at 10 uM relative to control; settings: read-out: INH
How it was run: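 Single-dose cell line screen run by the NCI (NIH) in its human cancer cell line panel, which includes the leukemia line HL-60(TB). Percent growth inhibition was calculated by comparison with untreated samples.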

COLO 205 = assay: Growth inhibition of human COLO205 cells at 10 uM relative to control; settings: values are per cent of control
How it was run: as §1

cells [6] = settings: Homo sapiens, Cancer cell lines; remark: listed apart in the source
SK-MEL-28 = assay: Growth inhibition of human SK-MEL-28 cells at 10 uM relative to control; settings: values are per cent of control
How it was run: as §1

HCC 2998 = assay: Growth inhibition of human HCC2998 cells at 10 uM relative to control; settings: values are per cent of control
How it was run: as §1

CAKI-1 = assay: Growth inhibition of human Caki1 cells at 10 uM relative to control; settings: values are per cent of control
How it was run: as §1

SF-539 = assay: Growth inhibition of human SF539 cells at 10 uM relative to control; settings: values are per cent of control
How it was run: as §1

MDA-MB-435 = assay: Growth inhibition of human MDA-MB-435 cells at 10 uM relative to control; settings: values are per cent of control
How it was run: as §1

HOP-62 = assay: Growth inhibition of human HOP62 cells at 10 uM relative to control; settings: values are per cent of control
How it was run: as §1

Leukemia cell = assay: cells; settings: Homo sapiens
DU-145 = assay: Growth inhibition of human DU145 cells at 10 uM relative to control; settings: values are per cent of control
How it was run: as §1

OVCAR-8 = assay: Growth inhibition of human OVCAR8 cells at 10 uM relative to control; settings: values are per cent of control
How it was run: as §1

786-0 = assay: Growth inhibition of human 786-0 cells at 10 uM relative to control; settings: values are per cent of control
How it was run: as §1

UACC-257 = assay: Growth inhibition of human UACC257 cells at 10 uM relative to control; settings: values are per cent of control
How it was run: as §2

TK-10 = assay: Growth inhibition of human TK10 cells at 10 uM relative to control; settings: values are per cent of control
How it was run: as §2

UACC-62 = assay: Growth inhibition of human UACC62 cells at 10 uM relative to control; settings: values are per cent of control
How it was run: as §2

LOX IMVI = assay: Growth inhibition of human LOXIMVI cells at 10 uM relative to control; settings: values are per cent of control
How it was run: as §1

SF-268 = assay: Growth inhibition of human SF268 cells at 10 uM relative to control; settings: values are per cent of control
How it was run: as §1

ACHN = assay: Growth inhibition of human ACHN cells at 10 uM relative to control; settings: values are per cent of control
How it was run: as §1

T47D = assay: Growth inhibition of human T47D cells at 10 uM relative to control; settings: values are per cent of control
How it was run: as §2

Malme-3M = assay: Growth inhibition of human MALME-3M cells at 10 uM relative to control; settings: values are per cent of control
How it was run: as §1

SNB-75 = assay: Growth inhibition of human SNB75 cells at 10 uM relative to control; settings: values are per cent of control
How it was run: as §2

NCI-H522 = assay: Growth inhibition of human NCI-H522 cells at 10 uM relative to control; settings: values are per cent of control
How it was run: as §1

cells [7] = settings: Homo sapiens, Cancer cell lines; remark: listed apart in the source
SN12C = assay: Growth inhibition of human SN12C cells at 10 uM relative to control; settings: values are per cent of control
How it was run: as §1

MOLT-4 = assay: Growth inhibition of human MOLT4 cells at 10 uM relative to control; settings: values are per cent of control
How it was run: as §1

U-251 = assay: Growth inhibition of human U251 cells at 10 uM relative to control; settings: values are per cent of control
How it was run: as §2

SF-295 = assay: Growth inhibition of human SF295 cells at 10 uM relative to control; settings: values are per cent of control
How it was run: as §1

OVCAR-4 = assay: Growth inhibition of human OVCAR4 cells at 10 uM relative to control; settings: values are per cent of control
How it was run: as §1

HCT-116 = assay: Growth inhibition of human HCT116 cells at 10 uM relative to control; settings: values are per cent of control
How it was run: as §1

NCI-H460 = assay: Growth inhibition of human NCI-H460 cells at 10 uM relative to control; settings: values are per cent of control
How it was run: as §1

NCI/ADR-RES = assay: Growth inhibition of human NCI/ADR-RES cells at 10 uM relative to control; settings: values are per cent of control
How it was run: as §1

K562 = assay: Growth inhibition of human K562 cells at 10 uM relative to control; settings: values are per cent of control
How it was run: as §1

PC-3 = assay: Growth inhibition of human PC3 cells at 10 uM relative to control; settings: values are per cent of control
How it was run: as §1

O=C(/C=C/c1cn(CC(=O)c2ccccc2)nn1)NO
inhibition at 10 µM (Melanoma cell): 60% | growth, % of control at 10 µM (HCT-15): 117% | growth, % of control at 10 µM [1]: 211% | growth, % of control at 10 µM (MCF7): 77.8% | growth percent at 10 µM (cells [2]): 65% | growth, % of control at 10 µM (KM12): 78% | growth, % of control at 10 µM (EKVX): 54.6% | growth, % of control at 10 µM (SK-MEL-5): 92.9% | growth, % of control at 10 µM (NCI-H226): 89.4% | growth, % of control at 10 µM (BT-549): 72.1% | growth, % of control at 10 µM (SNB-19): 101% | growth, % of control at 10 µM [3]: 55.6% | growth, % of control at 10 µM (MDA-MB-468): 64.6% | growth, % of control at 10 µM (MDA-MB-231): 96.9% | growth, % of control at 10 µM (OVCAR-5): 65% | growth, % of control at 10 µM (SK-OV-3): 81.9% | growth, % of control at 10 µM (NCI-H322M): 41.3% | growth, % of control at 10 µM (IGROV-1): 64.2% | growth, % of control at 10 µM (CCRF-CEM): 48.6% | growth, % of control at 10 µM (HT-29): 60% | growth, % of control at 10 µM (OVCAR-3): 57.7% | growth, % of control at 10 µM (M14): 49.5% | inhibition at 10 µM (cells [4]): 53% | growth, % of control at 10 µM (SK-MEL-2): 61.7% | inhibition at 10 µM (cells [5]): 67% | growth, % of control at 10 µM (UO-31): 45.3% | growth, % of control at 10 µM (NCI-H23): 69.2% | growth, % of control at 10 µM (A549): 54.1% | growth, % of control at 10 µM (HL-60(TB)): 258% | growth, % of control at 10 µM (COLO 205): 105% | growth percent at 10 µM (cells [6]): 78% | growth, % of control at 10 µM (SK-MEL-28): 82.2% | growth, % of control at 10 µM (HCC 2998): 71.1% | growth, % of control at 10 µM (CAKI-1): 63.9% | growth, % of control at 10 µM (SF-539): 86.4% | growth, % of control at 10 µM (MDA-MB-435): 23.3% | growth, % of control at 10 µM (HOP-62): 30.1% | inhibition at 10 µM (Leukemia cell): 104% | growth, % of control at 10 µM (DU-145): 75.2% | growth, % of control at 10 µM (OVCAR-8): 45.1% | growth, % of control at 10 µM (786-0): 39.9% | growth, % of control at 10 µM (UACC-257): 43.9% | growth, % of control at 10 µM (TK-10): 46.7% | growth, % of control at 10 µM (UACC-62): 61.2% | growth, % of control at 10 µM (LOX IMVI): 88.3% | growth, % of control at 10 µM (SF-268): 71.9% | growth, % of control at 10 µM (ACHN): 82.5% | growth, % of control at 10 µM (T47D): 64.7% | growth, % of control at 10 µM (Malme-3M): 6.42% | growth, % of control at 10 µM (SNB-75): 53.9% | growth, % of control at 10 µM (NCI-H522): 31.1% | inhibition at 10 µM (cells [7]): 65% | growth, % of control at 10 µM (SN12C): 86.2% | growth, % of control at 10 µM (MOLT-4): 83% | growth, % of control at 10 µM (U-251): 76% | growth, % of control at 10 µM (SF-295): 15.3% | growth, % of control at 10 µM (OVCAR-4): 77.8% | growth, % of control at 10 µM (HCT-116): 30.7% | growth, % of control at 10 µM (NCI-H460): 62.5% | growth, % of control at 10 µM (NCI/ADR-RES): 14.8% | growth, % of control at 10 µM (K562): 72.3% | growth, % of control at 10 µM (PC-3): 57.8%
